Data set [1] can be described thus: Apparent permeability of the compound from apical to basal side of human Caco2 cells at 50 umol/L after 2 hrs by UPLC/MS analysis. The conditions noted are these: Caco-2. In kind it is ADME, cell-based. In a few lines: (§1)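 Caco-2 monolayers grown 7 days on Transwell inserts, washed with HBSS/HEPES pH 7.4. Compound at 50 µmol/L added apically or basolaterally, then 2 h at 37°C. Receiver side sampled and quantified by UPLC/MS. Papp = (dQ/dt)/(A×C0), triplicates.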
(In general: Caco-2 cells form a polarised layer with tight junctions and transporters.)

Data set [2] can be described thus: Plasma protein binding in mouse at 10 uM after 4 hrs by LC/MS analysis. The conditions noted are these: read-out: PPB (converted). The format is ADME, cell-free. In a few lines: (§2)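 Compound at 10 µM (0.1% DMSO) in mouse or human plasma. Rapid equilibrium dialysis (MWCO 8K) against DPBS pH 7.4, 4 h at 37°C with orbital shaking. Both chambers matrix-matched, precipitated with acetonitrile containing warfarin internal standard, quantified by LC–MS. %Free = buffer/plasma × 100; %Bound = 100 − %Free.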

The next data set concerns Escherichia coli. Kind of data set: Antibacterial activity against Escherichia coli K12 after overnight incubation by microbroth dilution technique. The conditions noted are these: K-12. The format is functional. Put shortly:
(§3)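 Non-mycobacterial strains: two-fold serial dilutions in broth by CLSI microbroth dilution. Inoculum about 10^5 cfu/mL; top final drug concentration 200 µg/mL. Aerobic incubation at 37°C overnight. MIC read visually as the lowest concentration with no visible growth.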

Another data set has as its system Streptococcus pneumoniae. Kind of data set: Antibacterial activity against Streptococcus pneumoniae DAW27 after overnight incubation by microbroth dilution technique. The format is functional. In a few lines:
(§4)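 Two-fold serial broth dilutions per CLSI; inoculum about 10^5 CFU/mL; top final drug concentration 200 µg/mL; incubated aerobically overnight at 37°C. MIC read visually as the lowest concentration with no visible growth.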

Data set [3] is described as follows: Apparent permeability of the compound from basal to apical side of human Caco2 cells at 50 umol/L after 2 hrs by UPLC/MS analysis. In kind it is ADME, cell-based. The conditions noted are these: Caco-2. In a few lines: as §1
Data set [4] in a line: Plasma protein binding in human at 10 uM after 4 hrs by LC/MS analysis. In kind it is ADME, cell-free. As to conditions: read-out: PPB (converted). In a few lines:
as §2

Data set [5] is described as follows: Solubility of the compound at pH 7.4 after 18 hrs by UV spectrometry. The format is physicochemical. The conditions noted are these: buffer, pH 7.4. In a few lines: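 10 mM DMSO stocks diluted 100-fold in system solution buffer pH 7.4 and held 18 h at room temperature. Filtered, diluted 1:1 with isopropanol and measured by UV (230–500 nm). Compared against a 600-fold diluted reference in buffer/isopropanol. Triplicates.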

A short description of data set [6]: Half life in mouse liver microsomes. The format is ADME, Microsome. Put shortly:
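Mouse liver microsomes at 0.6381 mg/mL protein in 0.1 M potassium phosphate pH 7.4 with EDTA. Reaction started with NADPH regenerating system at 37°C; six time points including 0, triplicate wells. Quenched in cold acetonitrile with warfarin internal standard, analysed by LC–MS. Half-life from a first-order least-squares fit.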
Background: Microsomes from liver hold many membrane-bound enzymes, among them those of drug oxidation.

In the next data set the test system is Staphylococcus aureus. Kind of data set: Antibacterial activity against Staphylococcus aureus ATCC 29213 after overnight incubation by microbroth dilution technique. In kind it is functional. Put shortly: as §4
On the technique in general: In broth dilution the organism is exposed to a series of concentrations in liquid medium.

The next data set deals with Bacillus anthracis. Briefly: Antibacterial activity against Bacillus anthracis Sterne 34F2 after overnight incubation by microbroth dilution technique. The format is functional. In a few lines:
as §3

For the next data set, the system named is Streptococcus pyogenes. Kind of data set: Antibacterial activity against Streptococcus pyogenes ATCC 700294 after overnight incubation by microbroth dilution technique. In kind it is functional. In a few lines:
as §4

Another data set has as its system Enterococcus faecalis. Kind of data set: Antibacterial activity against Enterococcus faecalis ATCC 3186 after overnight incubation by microbroth dilution technique. In kind it is functional. In a few lines: as §4
The nature of data set [7]: Half life in human liver microsomes. The format is ADME, Microsome.
The test system of the next data set is Bacillus subtilis. Briefly: Antibacterial activity against Bacillus subtilis ATCC 23857 after overnight incubation by microbroth dilution technique. The format is functional. Put shortly: as §3

Values after ≈ are worked out from the molar mass of the structure shown.

The Papp A→B is how fast a substance crosses the layer from the apical side. For orientation: MIC means the least concentration at which growth counts as inhibited. For orientation: Papp B→A means the apparent permeability from the basolateral to the apical side of a cell layer. Broadly, the solubility is how much of the substance goes into solution per volume. Read a high solubility as much dissolved substance. In general, half-life refers to the time needed for the level to fall by half in the phase considered. Low readings indicate rapid decline, high ones slow decline.

Consider `CN1CCN(c2ccc(C3CC(c4ccc([N+](=O)[O-])o4)=NO3)cc2F)C(=O)C1` (stereo not drawn), for which the Papp A→B at 2 h, 50 µM in data set [1] is 27 ×10⁻⁶ cm/s. The fraction unbound at 4 h, 10 µM is 0.172 in data set [2] and 0.391 in data set [4]. Further, the MIC against Escherichia coli worked out at 200 µg/mL (≈ 515 µM); in the data set with Streptococcus pneumoniae, 50 µg/mL (≈ 129 µM); in the data set on Staphylococcus aureus, 6.25 µg/mL (≈ 16.1 µM); with Bacillus anthracis, 25 µg/mL (≈ 64.4 µM); against Streptococcus pyogenes, 50 µg/mL (≈ 129 µM); with Enterococcus faecalis, 100 µg/mL (≈ 257 µM). The Papp B→A at 2 h, 50 µM in data set [3] stood at 38.6 ×10⁻⁶ cm/s. In addition, in data set [5], the solubility at 18 h was determined as 29.2 µg/mL (≈ 75.2 µM). Also, the half-life is 0.62 h in data set [6] and 4.81 h in data set [7].
Turning to `O=[N+]([O-])c1ccc(C2=NOC(c3ccc(N4CC[S+]([O-])CC4)cc3)C2)o1` (stereo not drawn), the Papp A→B at 2 h, 50 µM in data set [1] came to 24.2 ×10⁻⁶ cm/s. Moreover, the figures for the fraction unbound at 4 h, 10 µM in [2] and in data set [4] were 0.178 and 0.223, respectively. The minimum inhibitory concentration (MIC) was determined as 100 µg/mL (≈ 266 µM) against Escherichia coli; 50 µg/mL (≈ 133 µM) against Streptococcus pneumoniae; 6.25 µg/mL (≈ 16.6 µM) with Bacillus subtilis; 6.25 µg/mL (≈ 16.6 µM) in the data set on Staphylococcus aureus; 12.5 µg/mL (≈ 33.3 µM) against Bacillus anthracis; 50 µg/mL (≈ 133 µM) with Streptococcus pyogenes. This compound also came in with an MIC against Enterococcus faecalis of 100 µg/mL (≈ 266 µM). In addition, the apparent permeability from basolateral to apical (Papp B→A) at 2 h, 50 µM in data set [3] amounted to 27.2 ×10⁻⁶ cm/s. Moreover, the solubility at 18 h in data set [5] was found to be 28.9 µg/mL (≈ 77 µM). Moreover, the half-life in data set [6] is 0.87 h; in [7], 4.53 h.
`O=[N+]([O-])c1ccc(C2=NOC(c3ccc(N4CCOCC4)c(F)c3)C2)o1` (stereo not drawn): the fraction unbound at 4 h, 10 µM in data set [2] was 0.061; in data set [4], 0.066. Moreover, the minimal inhibitory concentration (MIC) against Escherichia coli is over 200 µg/mL; against Streptococcus pneumoniae, 200 µg/mL (≈ 554 µM); in the data set on Bacillus subtilis it was 200 µg/mL (≈ 554 µM); in the data set with Staphylococcus aureus, 25 µg/mL (≈ 69.2 µM); against Bacillus anthracis it was 12.5 µg/mL (≈ 34.6 µM); against Streptococcus pyogenes, 200 µg/mL (≈ 554 µM). In the data set with Enterococcus faecalis, inhibition of growth (MIC) required 200 µg/mL (≈ 554 µM). This compound also displayed a solubility at 18 h in data set [5] of 3.2 µg/mL (≈ 8.86 µM).
For `O=C1COCCN1c1ccc(C2CC(c3ccc([N+](=O)[O-])o3)=NO2)cn1` (stereo not drawn), the apparent permeability from apical to basolateral (Papp A→B) at 2 h, 50 µM in data set [1] is 8.61 ×10⁻⁶ cm/s. Besides, the fraction unbound at 4 h, 10 µM in data set [2] is 0.411; in [4] it was 0.398. Further, the MIC is 25 µg/mL (≈ 69.8 µM) against Escherichia coli; 50 µg/mL (≈ 140 µM) in the data set with Streptococcus pneumoniae; 12.5 µg/mL (≈ 34.9 µM) against Bacillus subtilis; 12.5 µg/mL (≈ 34.9 µM) against Staphylococcus aureus; 25 µg/mL (≈ 69.8 µM) with Bacillus anthracis; over 200 µg/mL in the data set with Enterococcus faecalis. Further, the Papp B→A at 2 h, 50 µM in data set [3] was 45.7 ×10⁻⁶ cm/s. Besides, the concentration in solution in data set [5] (solubility at 18 h) came to 21.9 µg/mL (≈ 61.2 µM). In addition, the half-life in [6] was 1.01 h; in [7] it was 1.52 h.
`O=C1COCCN1c1ccc(C2CC(c3ccc([N+](=O)[O-])o3)=NO2)cc1F` (stereo not drawn): the Papp A→B at 2 h, 50 µM in [1] stood at 15.4 ×10⁻⁶ cm/s. The fraction unbound at 4 h, 10 µM in [2] was 0.203; in data set [4], 0.292. Moreover, the minimum inhibitory concentration (MIC) against Escherichia coli was over 200 µg/mL; against Streptococcus pneumoniae, 200 µg/mL (≈ 533 µM); against Staphylococcus aureus it was 6.25 µg/mL (≈ 16.7 µM); in the data set on Bacillus anthracis, 25 µg/mL (≈ 66.6 µM); in the data set with Streptococcus pyogenes, 100 µg/mL (≈ 266 µM); against Enterococcus faecalis, 200 µg/mL (≈ 533 µM). Further, in data set [3], the basolateral-to-apical permeability (Papp B→A) at 2 h, 50 µM worked out at 42.4 ×10⁻⁶ cm/s. In [5], this compound showed a solubility at 18 h of 12.6 µg/mL (≈ 33.5 µM). In addition, the half-life in [6] was 1.38 h; in data set [7] it was 8.31 h.
As to `O=[N+]([O-])c1ccc(C2=NOC(c3ccc(N4CCSCC4)cc3)C2)o1` (stereo not drawn), the Papp A→B at 2 h, 50 µM in data set [1] was 9.62 ×10⁻⁶ cm/s. The fraction unbound at 4 h, 10 µM in data set [2] is 0.013; in data set [4], 0.015. Besides, the values for the minimum inhibitory concentration (MIC) with Escherichia coli, against Streptococcus pyogenes and in the data set with Enterococcus faecalis were over 200 µg/mL, over 200 µg/mL and 100 µg/mL (≈ 278 µM), respectively. Besides, the basolateral-to-apical permeability (Papp B→A) at 2 h, 50 µM in data set [3] was 11.4 ×10⁻⁶ cm/s. In data set [5], this compound showed a solubility at 18 h of 1.9 µg/mL (≈ 5.29 µM). Moreover, the half-life in data set [6] is 0.04 h; in [7] it was 0.21 h.

These data come from ChEMBL document CHEMBL2146426, “Antitubercular nitrofuran isoxazolines with improved pharmacokinetic properties” (Bioorg Med Chem, 2012).
